From PubChem
CR mimetic SO: lowers age-related superoxide in aged yeast cells; superoxide response (% of plate mean), % at 10 µM; AID 2690; S. cerevisiae aged cells, superoxide DHE fluorescence; hits give low values; actives 0.18% (n = 330,000);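 active = superoxide response under a set limit, about three screen SD below normal, cut at about 65% in these data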;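 note: yeast aged for seven days with compound at 30 °C before DHE staining; 100% = average MFI of all compound-treated wells on the plate with controls excluded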
PglD DTNB: PglD (C. jejuni) enzyme inhibition; AID 602405; inhibition, % at 12.5 µM; purified PglD enzyme, DTNB colorimetric CoA detection; actives 0.098% (n = 360,000); in the data active = inhibition above about 16%, passing the limit was not always enough
Mot1-301 SUMO: blocks SUMOylation pathway, rescuing yeast Mot1-301 growth | S. cerevisiae Mot1-301 growth rescue, ATP luminescence, 38.5C; percent above DMSO median, 100 means doubled | growth rescue, % at 18.8 µM | actives 1% (n = 320,000);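 active = every valid replicate shows activation above 250% relative to neutral control wells; inactive = the rest, any valid replicate at or below 250%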;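 note: OY570 slx delta 5 strain wells were the positive control but not used for scaling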
Cneo AK release: causes C. neoformans cell lysis; actives 0.2% (n = 360,000); adenylate kinase release luminescence, 4 h; normalised: neutral wells 0, clomiphene wells 100; lysis activity, % at 15 µM;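 active = mean lysis activity across replicates of at least 80%, whatever share of replicates individually reach that level; inactive = mean lysis activity below 80%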
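Material – Cryptococcus neoformans yeast cells · Quantity – 5 × 10^6 yeast cells/mL · Buffer or medium – YPD medium · Compound – single dose · Timing – 4 h static compound exposure, 37 °C, read 1 h post-reagent · Signal – adenylate kinase release luminescence · Read-out basis – lysis from increased AK signal · Benchmarks – Clomiphene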
Ecoli rRNA inh: inhibits bacterial ribosomal RNA function over humanized ribosomes; E. coli WT GFP vs humanized-ribosome RFP mutants, fluorescence, 24 h; hits give low values; DMSO median 0, no signal -100; GFP signal change (wild-type ribosome), % (no concentration beside the values); actives 1.6% (n = 350,000);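 active = significant combined selectivity score with lowered wild-type GFP, culture density cut under 30%, mutant RFP and density less affected; inactive = any of these conditions unmet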
Yeast Mot1 SUMO: SUMO pathway inhibitors in yeast Mot1-301 growth; shares compounds with Mot1-301 SUMO; growth activity, percent, % at 42 µM; 2,300 tested, under 10 active; S. cerevisiae Mot1-301 galactose growth, ATP luminescence, 24 h; -100 = growth of slx-deleted rescue strain;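 active = Signal drops as the depositor expects, and the fitted half-maximal dose is no more than ten times the top valid tested dose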;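 note: more negative values mean stronger growth rescue toward the control strain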
* marks the source's active call; other numbers are inactive results; x = no result shown; + = active, no number. Shown are actives, neighbours in structure and some others; about 2.2% of the full set was active somewhere.

SMILES | CR mimetic SO | PglD DTNB | Mot1-301 SUMO | Cneo AK release | Ecoli rRNA inh | Yeast Mot1 SUMO
CN(Cc1cccnc1)Cc1cn[nH]c1-c1ccc(-c2ccccc2)cc1 | 103 | -1 | 791* | -2 | -17 | 0
Cc1ccc(N(C(=O)CCl)C(C(=O)NC2CCCCC2)c2cccnc2)cc1C (stereo not given) | 97 | x | 369* | x | x | 0
CN1CCN(C(=O)c2ccccc2NC(=O)c2sc3ccccc3c2Cl)CC1 | 85 | -8 | 12 | 3 | -12 | x
COc1ccc(CN2CC3(CCN(C(=O)Nc4cccc(F)c4)CC3)c3c([nH]c4cc(OC)ccc34)[C@@H]2CO)cc1 | x | x | x | x | 0 | x
Cc1ccc(S(=O)(=O)N(C)C[C@H]2OCCCC[C@@H](C)Oc3ccc(NC(=O)CCCCCC(=O)Nc4ccccc4N)cc3C(=O)N([C@H](C)CO)C[C@@H]2C)cc1 | x | x | x | x | -1 | x
O=C(Nc1cccc(Cl)c1)N1C[C@@H]2[C@H](c3ccccc31)[C@@H](CO)N2C(=O)C1CCCC1 | x | -3 | x | 1 | -18 | x
COc1ccc(NC(=O)c2ccc(COc3ccccc3OC)o2)cc1OC | 89 | -4 | 476* | 1 | x | 0
O=C(CN1CCOCC1)NCC[C@@H]1CC[C@@H](NC(=O)c2ccc3c(c2)OCO3)[C@H](CO)O1 | x | -3 | x | -5 | 1 | x
O=C(NC1CCCC1)C(c1cccs1)N(C(=O)c1ccno1)c1ccccc1 (stereo not given) | 101 | -7 | 815* | -2 | x | 0
COc1cc(C(=O)OCC(=O)NCc2ccccc2)cc(NC(=O)c2ccco2)c1OC | 106 | 0 | 383* | 0 | x | 0
C[C@@H]1CN([C@H](C)CO)C(=O)c2cccc(NC(=O)C3CCCCC3)c2O[C@H]1CN(C)S(=O)(=O)c1cccs1 | x | -1 | x | -2 | -3 | x
O=[N+]([O-])c1cncc([N+](=O)[O-])c1Nc1ccccc1Cl | 118 | -2 | 813* | -3 | -1 | 0
CCOC(=O)CS(=O)(=O)c1ccc2ccccc2c1 | 111 | 0 | 955* | -1 | x | 2
COc1ccc(Cl)cc1NC(=O)CN(C)C(=O)c1sc2ccccc2c1Cl | 100 | -4 | -1 | 1 | -1 | x
Cn1c(CSc2nc3ccccc3s2)nnc1SCC(=O)NCCN1CCOCC1 | 98 | -4 | 913* | 1 | x | 0
CS(=O)(=O)Nc1ccccc1C(=O)Nc1ccccc1C(=O)N1CCCC1 | 97 | 1 | -11 | 3 | 13 | x
N#Cc1c(C(F)(F)F)cc(-c2ccc(F)cc2)[nH]c1=O | 109 | x | 10 | x | -24 | x
CCCNC(=O)Cn1sc2nc(C)cc(C)c2c1=O | 106 | x | 423* | x | 21 | 0
COc1ccc(CN2C[C@H](C)[C@@H](OC)CN(C)C(=O)c3ccc(NC(C)=O)cc3OC[C@@H]2C)cc1 | x | -2 | x | 45 | 0 | x
COC(=O)Nc1ccc(SCC(=O)c2ccc(Cl)cc2)cc1 | 102 | -1 | -16 | 2 | -37 | x
O=S(=O)(NCc1ccco1)c1ccc2ccccc2c1 | 109 | 1 | 430* | 1 | -3 | 0
O=C(O)c1cn(Cc2ccccn2)c(=O)c2ccccc12 | 98 | x | + | x | -2 | 0
C/C=C/c1ccc2c(c1)O[C@@H](CN(C)Cc1ccc(C(=O)O)cc1)[C@@H](C)CN([C@H](C)CO)S2(=O)=O | x | -3 | x | -6 | -2 | x
CCC(=O)N1CC2(CN(Cc3nccs3)C2)c2c(n(C)c3cc(OC)ccc23)[C@@H]1CO | x | x | x | x | 1 | x
CCOCC(=O)OCC(=O)Nc1cc(OC)c([N+](=O)[O-])cc1C | 108 | x | 15 | x | 10 | x
SMILES | CR mimetic SO | PglD DTNB | Mot1-301 SUMO | Cneo AK release | Ecoli rRNA inh | Yeast Mot1 SUMO
CC(C)NC(=O)N(C)C[C@@H]1Oc2ccc(NC(=O)C3CC3)cc2CC(=O)N([C@@H](C)CO)C[C@H]1C | x | 5 | x | 0 | 4 | x
CCOc1cc(/C=C2\NC(=O)NC2=O)ccc1OC(C)C(=O)O (stereo not given) | 104 | 0 | 514* | 1 | 8 | 1
CC(C)(C)C(=O)NC1(C(F)(F)F)NC(=O)N(c2ccccc2F)C1=O (stereo not given) | 117 | x | 483* | x | -2 | 0
COc1ccccc1CNc1ncnc2c1nnn2Cc1ccccc1 | 113 | -2 | 514* | 2 | x | 0
NC(=S)N/N=C/c1cccc(O)c1O | 95 | x | 630* | x | 3 | 0
Cc1cccc(N=C2C(=O)Nc3c(Cl)cccc32)c1 | 102 | -4 | 562* | 2 | -6 | 0
Cc1ccc(/C=C2\SC(N3CCCC3)=NC2=O)cc1 | 102 | x | 477* | x | -7 | -1
COCCCn1c2nc3ccccc3nc2c2c(=O)n(Cc3ccc(Cl)cc3)cnc21 | 88 | 1 | 425* | 0 | 1 | 0
CO[C@H]1CN(C)C(=O)c2cc(NC(=O)Nc3ccc(F)cc3)ccc2OC[C@@H](C)NC[C@H]1C | x | 3 | x | -5 | -1 | x
CCOC(=O)c1c(N)sc(C(=O)N2CCCC(C(N)=O)C2)c1C (stereo not given) | 111 | -1 | 933* | 3 | x | 1
COc1ccc(CN(CC(=O)NCc2ccco2)C(=O)CCC(=O)Nc2nccs2)cc1 | 114 | 3 | 868* | -4 | x | 0
COc1ccc(-c2nc(C#N)c(NC(C)c3ccccc3)o2)cc1OC (stereo not given) | 96 | 3 | 417* | 4 | x | 1
COc1ccc(Nc2nc(C(=O)N3CCc4ccccc4C3)cs2)cc1 | 120 | x | -6 | x | -48 | x
CC(=O)c1cc(C)ccc1OC(=O)c1ccco1 | 105 | -3 | 429* | -6 | -2 | 1
Cc1ccc(C)n1-n1cnc2sc3c(c2c1=O)CCCCC3 | 111 | -2 | 596* | 0 | x | 0
C[C@H]1CN([C@@H](C)CO)C(=O)Cc2cc(NS(=O)(=O)c3ccc(F)cc3)ccc2O[C@H]1CN(C)S(=O)(=O)c1ccc(Cl)cc1 | x | 4 | x | 0 | 2 | x
C[C@@H]1CN([C@@H](C)CO)C(=O)c2cc(NS(=O)(=O)c3ccc(F)cc3)ccc2O[C@@H](C)CCCCO[C@H]1CN(C)C(=O)c1ccncc1 | x | 3 | x | 1 | -3 | x
CN(C)CC(=O)N[C@@H]1CC[C@@H](CCNS(=O)(=O)c2ccccc2)O[C@H]1CO | x | 1 | x | 0 | 1 | x
C[C@H]1CN([C@@H](C)CO)C(=O)CCCn2cc(nn2)CO[C@@H]1CN(C)Cc1ccc(C(=O)Nc2ccccc2N)cc1 | x | -2 | x | -2 | 1 | x
COc1cc2c(cc1OC)C(c1ccccc1C)CC(=O)N2 (stereo not given) | 85 | 6 | 732* | 0 | 5 | 0
O=C(CN1CCc2ccccc21)NN1CC(=O)N(c2ccc(Cl)cc2)CC1=O | 106 | x | 484* | x | 9 | -1
CC(C)NC(=O)Nc1ccc2c(c1)C(=O)N(C)[C@@H]1CC[C@H](CC(=O)Nc3ccccc3)O[C@@H]1CO2 | x | -1 | x | -3 | 1 | x
